Measurements as given in ChEMBL document CHEMBL3108700, “Designing anti-inflammatory drugs from parasitic worms: a synthetic small molecule analogue of the Acanthocheilonema viteae product ES-62 prevents development of collagen-induced arthritis” (J Med Chem, 2013).
Active and inactive are the calls of the source. No rule for the calls is given here.

Assays:
[1] = molecular target: T1, Toll-like receptor 9 (Mus musculus) (UniProt Q9EQU3); experiment: Inhibition of TLR9 in BALB/c mouse BMDM assessed as downregulation of CpG-stimulated IL-6 level at 5 ug/ml preincubated for 18 hrs followed by CpG challenge measured after 24 hrs by ELISA relative to control
T1 sequence (whole entry): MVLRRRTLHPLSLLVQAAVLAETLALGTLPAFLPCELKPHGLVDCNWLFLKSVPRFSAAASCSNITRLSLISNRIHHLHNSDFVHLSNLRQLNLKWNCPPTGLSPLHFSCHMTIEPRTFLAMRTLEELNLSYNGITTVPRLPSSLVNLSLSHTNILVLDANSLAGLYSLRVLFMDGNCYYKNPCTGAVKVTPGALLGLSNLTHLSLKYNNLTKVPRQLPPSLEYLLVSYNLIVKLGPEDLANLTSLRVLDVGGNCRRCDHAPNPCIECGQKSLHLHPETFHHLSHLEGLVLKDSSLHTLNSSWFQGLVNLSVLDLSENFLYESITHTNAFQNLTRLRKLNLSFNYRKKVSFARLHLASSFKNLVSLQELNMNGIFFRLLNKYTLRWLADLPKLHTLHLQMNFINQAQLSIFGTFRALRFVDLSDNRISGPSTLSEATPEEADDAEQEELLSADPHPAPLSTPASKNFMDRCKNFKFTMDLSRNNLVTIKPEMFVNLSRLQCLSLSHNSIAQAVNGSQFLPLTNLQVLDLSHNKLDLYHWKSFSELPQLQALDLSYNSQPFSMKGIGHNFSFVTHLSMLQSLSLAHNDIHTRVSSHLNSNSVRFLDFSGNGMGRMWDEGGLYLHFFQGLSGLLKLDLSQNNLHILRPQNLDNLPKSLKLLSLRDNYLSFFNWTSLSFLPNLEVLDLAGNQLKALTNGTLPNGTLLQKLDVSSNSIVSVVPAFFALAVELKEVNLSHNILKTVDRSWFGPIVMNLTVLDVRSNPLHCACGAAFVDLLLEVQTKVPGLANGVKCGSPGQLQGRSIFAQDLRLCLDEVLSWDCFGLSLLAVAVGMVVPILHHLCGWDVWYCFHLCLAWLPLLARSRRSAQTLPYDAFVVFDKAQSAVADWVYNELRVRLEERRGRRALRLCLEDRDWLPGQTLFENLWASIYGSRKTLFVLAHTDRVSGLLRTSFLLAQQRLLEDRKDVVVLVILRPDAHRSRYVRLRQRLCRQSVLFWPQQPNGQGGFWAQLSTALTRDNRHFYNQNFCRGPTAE
In short: (§1)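 BALB/c male bone marrow macrophages were differentiated 7 days with L929 supernatant (≥99% CD11b+/F4/80+). Cells were plated at 2 × 10^5/well in triplicate, rested overnight, and given compounds at 5 μg/mL for 18 h. They were then stimulated with 100 ng/mL S. minnesota LPS, 10 ng/mL Pam3CSK4 (BLP) or 0.01 μM CpG for 24 h. Supernatant IL-12p40 and IL-6 were measured by ELISA (sensitivity 16 pg/mL).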

[2] = molecular target: T1, Toll-like receptor 9 (Mus musculus); experiment: Inhibition of TLR9 in BALB/c mouse BMDM assessed as downregulation of CpG-stimulated IL-12p40 level at 5 ug/ml preincubated for 18 hrs followed by CpG challenge measured after 24 hrs by ELISA relative to control; in short: as §1
TLR2/TLR6 (Mus musculus) [3] = molecular target: T2, TLR2/TLR6 (Mus musculus) (UniProt Q9QUN7+Q9EPW9); experiment: Inhibition of TLR2/6 in BALB/c mouse BMDM assessed as downregulation of BLP-stimulated IL-6 level at 5 ug/ml preincubated for 18 hrs followed by BLP challenge measured after 24 hrs by ELISA relative to control; type: protein-complex assay; in short: as §1
TLR2/TLR6 (Mus musculus) [4] = molecular target: T2, TLR2/TLR6 (Mus musculus); experiment: Inhibition of TLR2/6 in BALB/c mouse BMDM assessed as downregulation of BLP-stimulated IL-12p40 level at 5 ug/ml preincubated for 18 hrs followed by BLP challenge measured after 24 hrs by ELISA relative to control; type: protein-complex assay; in short: as §1
[5] = molecular target: T3, Toll-like receptor 4 (Mus musculus) (UniProt Q9QUK6); experiment: Inhibition of TLR4 in BALB/c mouse BMDM assessed as downregulation of LPS-stimulated IL-6 level at 5 ug/ml preincubated for 18 hrs followed by LPS challenge measured after 24 hrs by ELISA relative to control; in short: as §1
T3 sequence (whole entry): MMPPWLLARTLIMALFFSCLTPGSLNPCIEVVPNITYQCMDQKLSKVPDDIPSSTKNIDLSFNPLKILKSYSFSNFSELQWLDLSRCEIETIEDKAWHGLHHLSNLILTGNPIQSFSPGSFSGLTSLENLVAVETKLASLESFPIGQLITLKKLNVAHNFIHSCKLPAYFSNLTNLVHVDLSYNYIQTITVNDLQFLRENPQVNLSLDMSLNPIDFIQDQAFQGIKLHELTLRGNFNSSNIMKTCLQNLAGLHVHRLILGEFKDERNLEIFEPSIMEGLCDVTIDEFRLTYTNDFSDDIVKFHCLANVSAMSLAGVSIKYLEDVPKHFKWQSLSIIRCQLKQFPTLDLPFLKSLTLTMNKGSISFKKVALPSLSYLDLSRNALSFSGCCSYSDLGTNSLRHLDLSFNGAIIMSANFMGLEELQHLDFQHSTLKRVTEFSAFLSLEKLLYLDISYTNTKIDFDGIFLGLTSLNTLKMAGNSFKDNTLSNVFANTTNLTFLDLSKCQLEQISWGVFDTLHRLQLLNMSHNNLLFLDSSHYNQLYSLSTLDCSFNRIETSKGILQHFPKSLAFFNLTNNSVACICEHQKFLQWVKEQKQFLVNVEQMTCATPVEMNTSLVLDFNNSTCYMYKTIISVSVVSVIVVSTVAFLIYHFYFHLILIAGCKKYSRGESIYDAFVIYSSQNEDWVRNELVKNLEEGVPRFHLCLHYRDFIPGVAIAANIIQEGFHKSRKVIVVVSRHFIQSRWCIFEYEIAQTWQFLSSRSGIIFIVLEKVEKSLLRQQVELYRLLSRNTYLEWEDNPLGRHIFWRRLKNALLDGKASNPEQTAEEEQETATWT

[6] = molecular target: T3, Toll-like receptor 4 (Mus musculus); experiment: Inhibition of TLR4 in BALB/c mouse BMDM assessed as downregulation of LPS-stimulated IL-12p40 level at 5 ug/ml preincubated for 18 hrs followed by LPS challenge measured after 24 hrs by ELISA relative to control; in short: as §1

inhibition [1] | inhibition [2] | inhibition (TLR2/TLR6 (Mus musculus) [3]) | inhibition (TLR2/TLR6 (Mus musculus) [4]) | inhibition [5] | inhibition [6] | Structure (SMILES)
Active | Active | Active | inactive | Active | Active | O=C(Cc1ccccc1)NCCN1CCCC1
inactive | inactive | inactive | Active | inactive | inactive | O=S(=O)(CCN1CCCC1)c1ccccc1
inactive | inactive | inactive | inactive | inactive | inactive | CN(C)CCOP(=O)(O)Cc1ccc(Br)cc1
Active | inactive | inactive | Active | inactive | Active | COc1cccc(C(=O)NCCN2CCCC2)c1
inactive | inactive | inactive | Active | inactive | Active | COc1ccc2c(CS(=O)(=O)NCCN(C)C)cc(=O)oc2c1
inactive | inactive | inactive | inactive | inactive | inactive | CN(C)CCCNC(=O)Cc1ccccc1
inactive | inactive | inactive | inactive | inactive | inactive | CN(C)CCNCCS(=O)(=O)c1ccccc1
inactive | inactive | inactive | inactive | inactive | inactive | Cc1ccc(CS(=O)(=O)CCC[N+](C)(C)C)cc1
inactive | inactive | inactive | inactive | inactive | inactive | C[N+](C)(C)CCS(=O)(=O)Cc1ccc(Br)cc1
inactive | inactive | inactive | Active | Active | Active | C[N+]1(CCS(=O)(=O)Cc2ccc(Br)cc2)CCCC1
inactive | inactive | inactive | inactive | inactive | inactive | O=S(=O)(Cc1ccc(F)cc1)NCCN1CCOCC1
inactive | inactive | inactive | inactive | inactive | inactive | Cc1ccc(CP(=O)(O)OCCN(C)C)cc1
inactive | inactive | inactive | inactive | inactive | inactive | O=S(=O)(Cc1ccccc1)NCCN1CCCC1
inactive | inactive | inactive | Active | inactive | inactive | CN(C)CCN(C)CCS(=O)(=O)Cc1ccc(F)cc1
inactive | inactive | inactive | Active | inactive | inactive | O=S(=O)(CCN1CCCC1)Cc1cccc(F)c1
inactive | inactive | inactive | inactive | Active | inactive | O=S(=O)(CCN1CCOCC1)Cc1ccc(F)cc1
inactive | inactive | inactive | inactive | inactive | inactive | O=S(=O)(Cc1ccc(Br)cc1)NCCN1CCOCC1
inactive | inactive | inactive | Active | inactive | Active | C[N+](C)(C)CCOP(=O)(O)Cc1ccc(Br)cc1
Active | inactive | inactive | inactive | inactive | Active | COc1cccc(C(=O)NCCCN(C)C)c1
inactive | inactive | inactive | inactive | inactive | inactive | O=S(=O)(CCN1CCCC1)NCc1ccc(Br)cc1
inactive | inactive | inactive | inactive | inactive | inactive | Cc1ccc(CS(=O)(=O)CCCN2CCOCC2)cc1
inactive | inactive | inactive | Active | inactive | Active | COc1ccc2c(CS(=O)(=O)NCCN3CCCC3)cc(=O)oc2c1
inactive | inactive | inactive | inactive | inactive | Active | CN(C)CCN(C)CCS(=O)(=O)Nc1ccccc1
inactive | inactive | inactive | inactive | inactive | Active | O=S(=O)(CCN1CCCC1)Cc1ccc(Br)cc1
